Here are results for 8 compounds from ChEMBL document CHEMBL1781933, “Neurosteroid analogues. 16. A new explanation for the lack of anesthetic effects of δ(16)-alphaxalone and identification of a δ(17(20)) analogue with potent anesthetic activity” (J Med Chem, 2011).

A word on the EC50: it is the concentration needed to bring the measured effect to its halfway point.

Active and inactive are the calls of the source. No cut-off for these calls is given here.

Assay [1] deals with Mus musculus. Nature of the assay: Anesthetic effect in mouse assessed as duration of loss of righting reflex at 16 mg/kg, iv. It counts as functional.
In assay [2] the test system is Mus musculus. Nature of the assay: Anesthetic effect in mouse assessed as immediate loss of righting reflex at 16 mg/kg, iv. Format: functional, organism-based. The arrangement: dose 16 mg/kg.
Assay [3] relates to Mus musculus. The assay is described as follows: Anesthetic effect in mouse assessed as time taken for recovery of righting effect and walking at 16 mg/kg, iv. Format: functional.
Assay [4] has as its system Mus musculus. Nature of the assay: Anesthetic effect in mouse assessed as loss of righting reflex at 8 mg/kg, iv. More on the design: dose 8 mg/kg. Format: functional, organism-based.
In assay [5] the test system is Xenopus laevis. The assay is described as follows: Anesthetic effect on Xenopus laevis tadpole assessed as loss of swimming reflex. Format: functional, organism-based. Put shortly:
(§1)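 Xenopus tadpoles were exposed to steroid at five or more concentrations, with 10 or more animals per concentration. Loss of righting or swimming reflex was scored. EC50 and Hill coefficient were fitted from the dose–response curves; mean ± SEM.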

Assay [6] relates to Xenopus laevis. The assay is described as follows: Anesthetic effect on Xenopus laevis tadpole assessed as loss of swimming reflex at 10 uM. Format: functional, organism-based.
Assay [7] has as its system Mus musculus. The assay is described as follows: Anesthetic effect in mouse assessed as duration of loss of righting reflex at 8 mg/kg, iv. It counts as functional.
Assay [8] has as its system Xenopus laevis. The assay is described as follows: Anesthetic effect on Xenopus laevis tadpole assessed as loss of swimming reflex at 3 uM. It counts as functional, organism-based.
Assay [9] relates to Xenopus laevis. Nature of the assay: Anesthetic effect on Xenopus laevis tadpole assessed as loss of righting reflex. It counts as functional, organism-based. In short, it runs like this: as §1
Assay [10] has as its system Oocyte. Nature of the assay: Activity at rat GABA-A receptor alpha1beta2gamma2L expressed in Xenopus oocytes assessed as increase in chloride current at 10 uM by electrophysiological Method relative to GABA. Format: cell-based. Put shortly:
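Direct gating measured without GABA. Current evoked by 10 µM steroid applied alone to oocytes expressing rat α1β2γ2L GABA-A receptors, expressed as a ratio to the current evoked by 2 µM GABA. Whole-cell recording. At least four oocytes per compound; mean ± SEM.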

Assay [11] deals with Oocyte. Nature of the assay: Activity at rat GABA-A receptor alpha1beta2gamma2L expressed in Xenopus oocytes assessed as potentiation of GABA-induced chloride current at 10 uM by electrophysiological Method relative to control. Format: cell-based. In short, it runs like this:
(§2)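 Oocytes expressing rat α1β2γ2L GABA-A receptors were recorded whole-cell. Compound at 0.1, 1 or 10 µM was co-applied with 2 µM GABA. Response is the current ratio with/without compound. At least four different oocytes per concentration; mean ± SEM.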

Assay [12] relates to Oocyte. Nature of the assay: Activity at rat GABA-A receptor alpha1beta2gamma2L expressed in Xenopus oocytes assessed as potentiation of GABA-induced chloride current at 1 uM by electrophysiological Method relative to control. It counts as cell-based. In short, it runs like this:
as §2

The test system of assay [13] is Oocyte. The assay is described as follows: Activity at rat GABA-A receptor alpha1beta2gamma2L expressed in Xenopus oocytes assessed as potentiation of GABA-induced chloride current at 0.1 uM by electrophysiological Method relative to control. It counts as cell-based. Put shortly: as §2
Assay [14] concerns Xenopus laevis. Nature of the assay: Anesthetic effect on Xenopus laevis tadpole assessed as loss of swimming reflex at 30 uM. Format: functional, organism-based.

Turning to `CC(=O)[C@H]1CC[C@H]2[C@@H]3CC[C@H]4C[C@H](O)CC[C@]4(C)[C@H]3C(=O)C[C@]12C` [ALFAXALONE], the Time in [1] is reported as 4 min; in [3], 1 min. In addition, the result in assay [2] was Active. For the same compound, the outcome in [4] was inactive.
With `C[C@]12CC[C@@H](O)C[C@@H]1CC[C@@H]1[C@@H]2C(=O)C[C@]2(C)/C(=C\C#N)CC[C@@H]12`, the Time in assay [1] is 4 min; in assay [7], 1.5 min. In assay [5], the EC50 was determined as 5.48 µM. For the same compound, the result in assay [6] was inactive. In assay [8], the result was Active.
Turning to `C[C@]12CC[C@@H](O)C[C@@H]1CC[C@H]1[C@@H]3CC[C@H](C=O)[C@@]3(C)CC(=O)[C@@H]12`, the outcome in [6] was inactive. In addition, the result in assay [8] was Active. The EC50 in assay [9] came to 3.98 µM.
As for `C[C@]12CC[C@@H](O)C[C@@H]1CC[C@H]1[C@@H]3CC[C@H](CC#N)[C@@]3(C)CC(=O)[C@@H]12`, the fold change (FC) in assay [10] was found to be 0.01; in assay [11] it was 4.67; in [12] it was 1.13; in assay [13] it was 0.91. Further, in [6], the result was inactive. Moreover, the outcome in assay [8] was Active. The EC50 in [9] is 3.58 µM.
Regarding `C/C(C#N)=C1\CC[C@H]2[C@@H]3CC[C@H]4C[C@H](O)CC[C@]4(C)[C@H]3C(=O)C[C@]12C`, the fold change (FC) was 0.04 in assay [10], 5.02 in assay [11], 1.52 in assay [12] and 0.9 in assay [13]. Besides, the EC50 in assay [5] came to 5.48 µM; in [9], 2.71 µM. For the same compound, in [6], the outcome was inactive. The outcome in assay [8] was Active.
Consider `C/C(C#N)=C1/CC[C@H]2[C@@H]3CC[C@H]4C[C@H](O)CC[C@]4(C)[C@H]3C(=O)C[C@]12C`, for which the fold change (FC) stood at 0.05 in [10], 1.53 in assay [11], 0.86 in [12] and 0.9 in [13]. Moreover, the figures for the concentration giving a half-maximal response (EC50) in assay [5] and in assay [9] were 10 µM and 2.09 µM, respectively. Also, the outcome in assay [6] was inactive. The outcome in assay [8] was Active.
Regarding `C[C@]12CC[C@@H](O)C[C@@H]1CC[C@@H]1[C@@H]2C(=O)C[C@]2(C)C(C=O)=CC[C@@H]12`, in [6], the outcome was inactive. In addition, the outcome in assay [8] was Active. In addition, the EC50 in assay [9] came out at 3.22 µM.
For `C[C@]12CC[C@@H](O)C[C@@H]1CC[C@@H]1[C@@H]2C(=O)C[C@]2(C)/C(=C/C#N)CC[C@@H]12`, the outcome in [14] was inactive. Also, the EC50 in assay [5] is 17.3 µM; in [9], 9.15 µM. The outcome in assay [6] was Active.
